Results on 32 molecules are retold here after ChEMBL document CHEMBL1131566, “(E)-3-(2-(N-phenylcarbamoyl)vinyl)pyrrole-2-carboxylic acid derivatives. A novel class of glycine site antagonists” (J Med Chem, 1998).

The target of assay [1] is Glutamate receptor ionotropic, kainate (Rattus norvegicus) (UniProt P22756+Q01812+P42260+P42264+Q63273). The experiment in a line: Displacement of [3H]-kainic acid in the Ionotropic glutamate receptor kainate at 100 uM represented by the percent of specific binding (%SB). The format is protein-complex assay. Put shortly:
(§1)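 Rat cortical membrane binding, inhibition of [³H]CPP (NMDA glutamate site), [³H]AMPA or [³H]kainic acid. Compounds come from 5 mM DMSO stocks and are tested in duplicate at five concentrations (10 nM to 100 μM); a reference compound is included as control. Displacement at 100 μM is given as % specific binding.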
A general note: Displacement assays read how much labelled ligand stays bound in the presence of the test substance.

Assay [2] concerns the target T1, Glutamate receptor ionotropic, AMPA (Rattus norvegicus) (UniProt P19491+P19492+P19493+P19490). The experiment in a line: Displacement of the ligand in the Ionotropic glutamate receptor AMPA site at 100 uM represented by the percent of specific binding(%SB). It is filed as protein-complex assay. Put shortly: as §1
Assay [3] has as its target Glutamate receptor ionotropic, kainate. The experiment in a line: Inhibition of binding of [3H]-kainic acid to Ionotropic glutamate receptor kainate in crude synaptic membranes prepared from adult rat cerebral cortex. The format is cell membranes. Put shortly:
as §1

A further assay addresses Glutamate NMDA receptor. The assay is described as follows: Compound was evaluated for its ability ot displace [3H]CPP binding to N-methyl-D-aspartate glutamate receptor. It is filed as protein-complex assay. Put shortly:
as §1

For assay [4], the target named is T2, Glutamate NMDA receptor (Rattus norvegicus) (UniProt P35439+Q00959+Q00960+Q00961+Q62645+Q8VHN2+Q9R1M7). The experiment in a line: Displacement of the ligand in the N-methyl-D-aspartate glutamate receptor at 100 uM represented by the percent of specific binding(%SB). It is filed as protein-complex assay.
In assay [5] the target is T3, Glutamate receptor ionotropic, AMPA (Rattus norvegicus, UniProt P19490+P19491+P19492+P19493). The assay is described as follows: (§2) Displacement of the [3H]AMPA binding to Ionotropic glutamate receptor AMPA at 100 uM represented by the percent of specific binding(%SB). The format is protein-complex assay. Put shortly:
as §1

For assay [6], the target named is T4, Glutamate receptor ionotropic, NMDA 1 (Rattus norvegicus, UniProt P35439). The assay is described as follows: (§3) Inhibition of binding of [3H]glycine to N-methyl-D-aspartate glutamate receptor 1 from crude synaptic membranes prepared from adult rat cerebral cortex. It is filed as tissue-based. Put shortly: (§4)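 Crude synaptic membranes from adult rat cerebral cortex are incubated 20 min at 4 °C in 50 mM Tris/citrate pH 7.10 with 20 nM [³H]glycine. Compounds come from 5 mM DMSO stocks, seven concentrations (0.1 nM to 100 μM) in duplicate, with a reference control. Ki is fitted by nonlinear curve fitting from ≥6-point curves, geometric mean of ≥3 experiments. Displacement at 100 μM is given as %SB.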

The target of assay [7] is Glutamate receptor ionotropic, NMDA 1 (Rattus norvegicus) (UniProt P35439). The experiment in a line: Displacement of [3H]glycine binding to N-methyl-D-aspartate glutamate receptor 1 at 100 uM represented by the percent of specific binding(%SB). Put shortly:
as §4

Assay [8] has the same target. The assay is described as §3. The format is tissue-based. Put shortly:
as §4

For assay [9] the target is unchanged. The assay is described as follows: Compound was evaluated for its ability to displace [3H]-TCP binding to N-methyl-D-aspartate glutamate receptor 1. alpha value 0 indicates full antagonist. Put shortly:
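[³H]TCP binding runs 2 h at 30 °C in Tris/5mM HCl pH 7.7 with 1 μM glutamic acid. Nonspecific binding is defined with 30 μM (+)-MK801. Glycine concentration-response curves are run in the presence of increasing test-compound concentrations to derive α.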

Assay [10] addresses T1, Glutamate receptor ionotropic, AMPA (Rattus norvegicus). Described as §2. The format is protein-complex assay. Put shortly:
as §1

For assay [11], the target named is T3, Glutamate receptor ionotropic, AMPA. The experiment in a line: Inhibition of binding of [3H]AMPA to Ionotropic glutamate receptor AMPA. It is filed as protein-complex assay. Put shortly:
as §1

Assay [12] in a line: Displacement of the [3H]CPP binding to NMDA receptor/glutamate site at 100 uM represented by the percent of specific binding(%SB). Put shortly:
as §1

The target in assay [13] is Glutamate receptor ionotropic, kainate. The assay is described as follows: Inhibition of binding of [3H]-kainic acid to Ionotropic glutamate receptor kainate. It is filed as protein-complex assay. Put shortly:
as §1

Assay [14] is described as follows: Compound was evaluated for its ability ot displace [3H]CPP binding to NMDA receptor/glutamate site. Put shortly: as §1
The target in assay [15] is T2, Glutamate NMDA receptor (Rattus norvegicus). The experiment in a line: Displacement of the [3H]CPP binding to N-methyl-D-aspartate glutamate receptor at 100 uM represented by the percent of specific binding(%SB). It is filed as protein-complex assay. Put shortly:
as §1

Assay [16] deals with T4, Glutamate receptor ionotropic, NMDA 1. Described as §3. It is filed as tissue-based. The source holds these as a separate data set.

The term IC50 denotes the concentration that inhibits the measured activity by half. A low value points to higher potency. In general, Ki refers to a measure of affinity in units of concentration, obtained from inhibition or displacement. A low value points to higher affinity. Take `Cc1[nH]c(C(=O)O)c(/C=C/C(=O)Nc2ccccc2)c1Br`: the SB in [1] worked out at 0%; in assay [2], 11%; in assay [4], 0%; in assay [7] it was 100%. In addition, the Log Ki (in assay [3]; on Glutamate NMDA receptor) was more than -4 each time. Further, the IC50 in [5] was more than 100 µM. In assay [6], the Ki was 57.5 nM.

Turning to `O=C(/C=C/c1c(C(=O)O)[nH]c(-c2ccccc2)c1Br)Nc1ccccc1`, the Ki in assay [6] is more than 100000 nM. In [6], `CCc1c(C)[nH]c(C(=O)O)c1/C=C/C(=O)Nc1ccccc1` had a Ki of 832 nM.

Regarding `O=C(/C=C/c1c(Br)c[nH]c1C(=O)O)Nc1ccccc1`, the Ki in [6] was 3310 nM. As for `Cc1c(/C=C/C(=O)Nc2ccccc2)c(C(=O)O)n(C)c1C`, the Ki in [6] is more than 100000 nM. Regarding `O=C(/C=C/c1c(-c2ccccc2)c[nH]c1C(=O)O)Nc1ccccc1`, the Ki in assay [6] was more than 100000 nM. `O=C(/C=C/c1cc[nH]c1C(=O)O)Nc1ccccc1` gave a Ki in assay [6] of more than 100000 nM.

`Cc1cc(/C=C/C(=O)Nc2ccccc2)c(C(=O)O)[nH]1` gave a Ki in assay [6] of 63100 nM.

The molecule `O=C(/C=C/c1c(C(=O)O)[nH]c(I)c1I)Nc1ccccc1` had an inhibitory constant (Ki) in [6] of 35.5 nM. Still for that read-out and setting: next, `O=C(/C=C/c1cc(-c2ccccc2)[nH]c1C(=O)O)Nc1ccccc1`: more than 100000 nM. Consider `CCc1[nH]c(C(=O)O)c(/C=C/C(=O)Nc2ccccc2)c1C`, for which the Ki in assay [6] is 776 nM. On the same count and under the same terms, next, `Cc1c(-c2ccccc2)[nH]c(C(=O)O)c1/C=C/C(=O)Nc1ccccc1`: more than 100000 nM. `O=C(/C=C/c1c(C(=O)O)[nH]c(-c2ccccc2)c1-c1ccccc1)Nc1ccccc1` gave a Ki in assay [6] of more than 100000 nM.

In assay [6], `O=C(/C=C/c1c(C(=O)O)[nH]c2c1CCC2)Nc1ccccc1` gave a Ki of 1150 nM. Regarding `Cc1[nH]c(C(=O)O)c(/C=C/C(=O)Nc2ccccc2)c1Cl`, the Ki in assay [6] is 316 nM. `O=C(/C=C/c1c(C(=O)O)[nH]c2cc(Cl)cc(Cl)c12)Nc1ccccc1` gave an SB in assay [8] of 100%. Moreover, in assay [9], the Alpha worked out at 0. With `O=C(/C=C/c1c(C(=O)O)[nH]c(Br)c1Br)Nc1ccccc1`, the SB in [1] came to 5%; in [10], 10%; in [12], 0%; in assay [7], 100%. This molecule gave a half-maximal inhibitory concentration (IC50) in assay [11] of more than 100 µM. Further, the Log Ki in assay [13] and in assay [14] was more than -4 in each case. In assay [6], the Ki was 11.2 nM. As to `Cc1[nH]c(C(=O)O)c(/C=C/C(=O)Nc2ccccc2)c1C`, the SB in assay [1] is 9%; in assay [10] it was 0%; in [15], 0%; in assay [7] it was 100%. The molecule further showed an IC50 in assay [11] of more than 100 µM. Further, the Log Ki (at Glutamate NMDA receptor; in assay [13]) was more than -4 throughout. Further, in assay [9], the Alpha came to 0. The same molecule showed a Ki in [6] of 200 nM. `O=C(O)c1cc(O)c2c(I)cc(Cl)cc2n1`: the IC50 in assay [16] was 32 nM. Take `Cc1[nH]c(C(=O)O)c(/C=C/C(=O)Nc2ccccc2)c1C(C)C`: in assay [6], the Ki was 398 nM.

Molecule `Cc1c(-c2ccc(Cl)cc2Cl)[nH]c(C(=O)O)c1/C=C/C(=O)Nc1ccccc1` gave a Ki in assay [6] of more than 100000 nM. `Oc1ccc(-c2c(O)nc3cc(Cl)cc(Cl)c3c2O)cc1` returned an IC50 in assay [16] of 13 nM. Take `Cc1[nH]c(C(=O)O)c(/C=C/C(=O)Nc2ccccc2)c1OCc1ccccc1`: the affinity in assay [6] corresponds to a Ki of 4790 nM. Molecule `Cc1[nH]c(C(=O)O)c(/C=C/C(=O)Nc2ccccc2)c1I` gave a Ki in [6] of 42.7 nM. On the same count and under the same terms, under `O=C(/C=C/c1c(C(=O)O)[nH]c2c1CCCC2)Nc1ccccc1` stands 617 nM; under `CCOc1c(C)[nH]c(C(=O)O)c1/C=C/C(=O)Nc1ccccc1`, 6760 nM. In assay [16], `O=C(Nc1ccccc1)N[C@H]1C[C@H](C(=O)O)Nc2cc(Cl)cc(Cl)c21` showed an IC50 of 7.8 nM. `CC(=O)c1c(C)[nH]c(C(=O)O)c1/C=C/C(=O)Nc1ccccc1` gave a Ki in [6] of 5750 nM. In the case of `Cc1c(C(C)C)[nH]c(C(=O)O)c1/C=C/C(=O)Nc1ccccc1`, the Ki in [6] is 6170 nM. With `Cc1[nH]c(C(=O)O)c(/C=C/C(=O)Nc2ccccc2)c1-c1ccccc1`, the inhibitory constant (Ki) in assay [6] was more than 100000 nM. Take `Cc1ccc2c(O)cc(=O)c(=O)[nH]c2c1`: the Kb in [8] came to 470 nM. Turning to `O=C(O)CCc1c(C(=O)O)[nH]c2cc(Cl)cc(Cl)c12`, in assay [16], the IC50 came to 140 nM.
